Series [1] has as its system A-431. In words: Antiproliferative activity against human A-431 cells assessed as reduction in cell proliferation measured after 72 hrs by celltiter-glo assay. To be noted: A-431, 72 h. The class given is functional, cell-based. In a few lines:
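Cells in RPMI 1640 with 10% heat-inactivated FBS at 37°C and 5% CO₂ were seeded at 2 to 3 × 10³ per well. […] Growth was read as cellular ATP by CellTiter-Glo.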
On the technique in general: Cellular ATP, detected with luciferase, serves as a proxy for viable cell number.

The subject of series [2] is NCI-H460. Put plainly: Synergistic antiproliferative activity against human NCI-H460 cells assessed as combination index at ED50 measured after 72 hrs in presence of erlotinib by celltiter-glo assay. The format is functional.
Series [3] relates to NCI-N87. In words: Synergistic antiproliferative activity against human NCI-N87 cells assessed as combination index at ED50 measured after 72 hrs in presence of lapatinib by celltiter-glo assay. The format is functional.
Series [4] has as its system NCI-H292. Put plainly: Synergistic antiproliferative activity against human NCI-H292 cells assessed as combination index at ED75 measured after 72 hrs in presence of erlotinib by celltiter-glo assay. The format is functional.
The subject of series [5] is NCI-H23. In words: Synergistic antiproliferative activity against human NCI-H23 cells assessed as combination index at ED75 measured after 72 hrs in presence of erlotinib by celltiter-glo assay. The format is functional.
The test system of series [6] is MDA-MB-468. In words: Synergistic antiproliferative activity against human MDA-MB-468 cells assessed as combination index at ED75 measured after 72 hrs in presence of lapatinib by celltiter-glo assay. The format is functional.
Series [7] relates to NCI-H292. Put plainly: Induction of apoptosis in human NCI-H292 cells assessed as increase in caspase-3/7 activity up to 3 umol/L measured after 48 hrs by caspase-glo 3/7 assay. The class given is functional, cell-based. To be noted: dose <= 3.0 µmol/L. In a few lines: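 Caspase-3/7 activity was measured by Caspase-Glo 3/7 and expressed as fold over DMSO vehicle control. The experiment was done twice.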

Series [8] deals with RAC-alpha serine/threonine-protein kinase (Homo sapiens) (UniProt P31749). In words: Inhibition of AKT in human A-431 cells assessed as reduction in PRAS40 phosphorylation at T246 residue at 5 umol/L measured after 5 hrs by Western blot analysis. The format is cell-based. To be noted: dose 5.0 µmol/L. The essentials: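 Cells were lysed in Tris-HCl pH 7.5, 150 mM NaCl, 1% Triton X-100 with protease and phosphatase inhibitors. Lysates were run on SDS-PAGE, transferred to nitrocellulose and probed with phospho-specific antibodies.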
For orientation: Immunoblotting shows a protein as a band on a membrane.

The target is the same in series [9]. Put plainly: Inhibition of AKT in human HCC827 cells assessed as reduction in AKT phosphorylation at S473 residue at 5 umol/L measured after 5 hrs in presence of erlotinib by Western blot analysis. The format is cell-based. The following applies: dose 5.0 µmol/L.
Series [10] is described as follows: In vivo inhibition of AKT phosphorylation at S473 residue in human NCI-H292 cells xenografted mouse at 120 mg/kg, po administered as single dose 2 hrs post-erlotinib treatment measured after 12 hrs by Western blot analysis relative to control. The class given is functional. For orientation: Xenograft models place foreign cells or tissue in a host animal.
Series [11] concerns NCI-H292. Put plainly: Antitumor activity against human NCI-H292 cells xenografted in CD-1 mouse assessed as tumor growth suppression at 120 mg/kg, po administered 3 times per week for 2 weeks starting 2 hrs post-erlotinib treatment and measured twice a week during compound dosing by caliper method. The format is functional, organism-based. In a few lines: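 Female CD1-nude mice carried s.c. NCI-H292 cells in Matrigel/PBS and were randomized at 0.2 cm³, n = 5. […] MK-2206 (30% Captisol) was given 2 h later at 120 mg/kg po on days 0, 2, 4, 7, 9, 11, or at 360 mg/kg on days 0 and 7. Control received vehicle. Caliper volume twice weekly.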

The subject of series [12] is BT-474. Put plainly: Synergistic antiproliferative activity against docetaxel pretreated human BT-474 cells assessed as combination index at ED90 measured after 72 hrs by celltiter-glo assay. The format is functional.
Series [13] has as its system MDA-MB-231. In words: Synergistic antiproliferative activity against human MDA-MB-231 cells assessed as combination index at ED50 measured after 72 hrs in presence of docetaxel by celltiter-glo assay. The format is functional. The essentials: (§1)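 Cells grown in RPMI 1640 with 10% heat-inactivated FBS at 37°C, 5% CO₂. Seeded at 2 to 3 × 10³ per well; drugs added 24 h later. […] Viability read as cellular ATP by CellTiter-Glo. CI calculated by Chou–Talalay from median-effect plots at ED50, ED75 and ED90.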

For series [14], the system named is MCF7. In words: Synergistic antiproliferative activity against human MCF7 cells assessed as combination index at ED90 measured after 72 hrs in presence of docetaxel by celltiter-glo assay. The class given is functional. The essentials:
as §1

The test system of series [15] is A2780. Put plainly: Synergistic antiproliferative activity against human A2780 cells assessed as combination index at ED50 measured after 72 hrs in presence of gemcitabine by celltiter-glo assay. The class given is functional. The essentials:
(§2)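 Cells were seeded at 2–3 × 10³ per well in RPMI 1640 with 10% FBS. At 24 h, MK-2206 and the partner drug were added simultaneously at constant concentration ratios spanning each agent's IC₅₀, for 72 h. Growth was read as cellular ATP by CellTiter-Glo. CI was taken from median-effect plots of each agent alone and in combination (Chou–Talalay), at ED₅₀, ED₇₅ and ED₉₀.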

Series [16] relates to A2780. In words: Synergistic antiproliferative activity against human A2780 cells assessed as combination index at ED50 measured after 72 hrs in presence of 5-FU by celltiter-glo assay. The format is functional. In a few lines:
as §2

Series [17] deals with A2780. In words: Cell cycle arrest in human A2780 cells assessed as increase in accumulation of cells at sub-G1 phase at 0.12 to 3 umol/L measured after 72 hrs in presence of carboplatin by propidium iodide staining based flow cytometry relative to control. The format is functional. The following applies: dose 0.12-3 µmol/L, at 0.12 to 3 µM.
Series [18] relates to NCI-H460. Put plainly: Antitumor activity against human NCI-H460 cells xenografted in CD1 nude mouse assessed as reduction in tumor volume at 120 mg/kg, po administered 3 times per week for 2 weeks by caliper method. The class given is functional, organism-based. In a few lines: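 NCI-H460 cells were injected s.c. in Matrigel/PBS into CD1-nude mice (female in the carboplatin study). Mice were randomized at 0.2 cm³, n = 5. Carboplatin was given at 50 mg/kg or gemcitabine at 100 mg/kg, i.v. in saline, on days 0 and 7. MK-2206 (30% Captisol) was given at 120 mg/kg po on days 0, 2, 4, 7, 9, 11. Tumors measured by caliper twice weekly.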

The nature of series [19]: Toxicity in human NCI-H460 cells xenografted CD1 nude mouse assessed as body weight loss at 120 mg/kg, po administered 3 times per week for 2 weeks measured during compound dosing relative to control. The class given is organism-based. To be noted: in vivo, 336 h.
Series [20] is described as follows: Toxicity in human NCI-H460 cells xenografted CD1 nude mouse assessed as body weight loss at 120 mg/kg, po administered 3 times per week for 2 weeks measured on day 14 to 16 in presence of gemcitabine. The format is organism-based. To be noted: in vivo, 336 h, time 14-16 day. In a few lines: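 NCI-H460 cells in 50% Matrigel/PBS injected s.c. into flank of CD1-nude mice; randomized at mean tumour 0.2 cm³ (n = 5). MK-2206 in 30% Captisol, 120 mg/kg p.o. days 0, 2, 4, 7, 9, 11. Carboplatin 50 mg/kg i.v. in saline days 0 and 7 (from day 12 after implant), or gemcitabine 100 mg/kg i.v. in saline days 0 and 7 (from day 8). Body weight monitored.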

The subject of series [21] is NCI-H1993. Put plainly: Induction of apoptosis in human NCI-H1993 cells assessed as fold induction of capsase-3/7 activity measured after 24 to 48 hrs in presence of carboplatin by caspase-glo 3/7 assay. The class given is functional. To be noted: time 24-48 hrs.

By IC50 is commonly meant the midpoint of a concentration-inhibition curve. One may read the inhibition in vivo as the share of the control response that was lost under treatment. Read a low inhibition in vivo as a response near the control.

Calls of active or inactive are those of the source. The rule behind the calls is not given here.

Sequence of RAC-alpha serine/threonine-protein kinase (Homo sapiens) (P31749 whole entry): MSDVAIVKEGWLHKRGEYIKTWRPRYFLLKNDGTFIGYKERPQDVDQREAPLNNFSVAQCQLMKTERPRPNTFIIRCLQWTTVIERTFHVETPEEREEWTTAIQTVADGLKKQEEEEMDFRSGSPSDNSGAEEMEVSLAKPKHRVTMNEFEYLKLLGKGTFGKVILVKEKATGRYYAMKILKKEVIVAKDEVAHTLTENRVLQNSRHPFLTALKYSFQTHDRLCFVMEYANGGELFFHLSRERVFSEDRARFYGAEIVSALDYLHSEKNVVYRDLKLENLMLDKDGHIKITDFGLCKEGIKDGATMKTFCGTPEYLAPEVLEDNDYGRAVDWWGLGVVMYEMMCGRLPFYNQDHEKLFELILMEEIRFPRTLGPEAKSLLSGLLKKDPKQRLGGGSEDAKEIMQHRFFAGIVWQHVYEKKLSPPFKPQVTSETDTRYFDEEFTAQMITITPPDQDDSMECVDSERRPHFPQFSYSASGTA

`Cl.NC1(c2ccc(-c3nc4ccn5c(=O)[nH]nc5c4cc3-c3ccccc3)cc2)CCC1`: the half-maximal inhibitory concentration (IC50) in series [1] turned out to be 5.5 µM. In addition, the CI50 was 0.34 in [2]; 0.45 in series [3]; 0.9 in series [13]; 0.57 in series [15]; 0.68 in series [16]. The CI75 in series [4] worked out at 0.31; in series [5], 0.46; in series [6] it was 0.25. Further, in series [7], the result was inactive. For the same compound, the inhibition entry in series [8] and in series [9] was “Active” in each case. In series [10], this compound showed an inhibition in vivo at 120 mg/kg of 79.9%. For the same compound, the outcome in series [11] and in series [18] was Active. Moreover, the CI90 in series [12] and in series [14] was 0.3 throughout. For the same compound, the values for the Activity in [17], in [19] and in [20] were over 40%, 7% and “Non-Toxic”, respectively. Further, the “fold change (FC)” value in series [21] worked out at 1.2.

For the origin of these results see ChEMBL document CHEMBL5705892, “MK-2206, an allosteric Akt inhibitor, enhances antitumor efficacy by standard chemotherapeutic agents or molecular targeted drugs in vitro and in vivo” (Mol Cancer Ther, 2010).
